F508del corr: F508del CFTR correction, initial screen, CFBE line, single point; CFBE cells, YFP halide quenching; stimulated with forskolin plus potentiator P3; % fluorescence drop versus neutral controls; activity (quench increase), % at 7.58 µM; actives 0.36% (n = 350,000);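 active = mean added fluorescence quench of at least 8% versus neutral control, with both replicates also reaching 8%; inconclusive = only one of the mean or replicate conditions met; inactive = mean below 8% and not both replicates reaching 8%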;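 note: cells transiently co-express mutant CFTR-F508del with the halide-sensitive YFP; corrector assay measuring rescue of mutant channel to the surface after 24 h compound exposure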
DENV2 CPE rescue: inhibitors of DENV2 cytopathic effect, primary screen, cell-based, plate reader, single concentration; actives 1.7% (n = 350,000); DENV2-infected cells, cytopathic effect rescue; CPE inhibition, % at 9.99 µM; in the data active = CPE inhibition above about 20%, passing the limit was not always enough; inconclusive = no clear call, values can overlap the other calls; tested in BHK-21 cells;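 note: 0% = median of neutral control wells and 100% = median of positive control wells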
E-sel inducer: E-selectin induction in HUVECs, primary screen, imaging, HUVEC, immunofluorescence imaging, single point; normalized: neutral wells 0, TNF-alpha wells 100; P16581; activation, % at 7.58 µM; actives 0.37% (n = 260,000);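 active = mean E-selectin-positive cell signal at least 10% of the positive control, reached in at least 60% of replicates, without over 20% cell loss; inconclusive = no rule given, readout overlaps actives, possibly toxicity-flagged; inactive = the rest, including those meeting only one limit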
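assay system = HUVEC, human umbilical vein endothelial cells | input = 3,000 HUVEC seeded per well | medium = EGM-2 growth medium on 0.1% gelatin-coated wells | dosing = one compound dose added by pin transfer | signal = immunofluorescence imaging | read-out basis = % PE-positive cells | control set = TNF-alpha, DMSO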
FGF22 binding: binders of human FGF22 protein, primary screen, FGF22 synaptogenesis inhibitor project, biophysical, thermal shift, single point | Fibroblast growth factor 22 (Homo sapiens), Q9HCT0 | recombinant FGF22 thermal shift, SYPRO orange fluorescence; percent of sucrose octasulfate shift, DMSO zero | activity (Tm shift, normalised), % at 9.99 µM | actives 1.5% (n = 340,000) | AID 651658, 2012;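 active = mean Tm shift, scaled 0 neutral to 100 positive control, at about 1.3% or above, every replicate too, limit read from the data; inconclusive = no clear call, values can overlap the other calls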
Target sequence (Q9HCT0 whole entry, looked up): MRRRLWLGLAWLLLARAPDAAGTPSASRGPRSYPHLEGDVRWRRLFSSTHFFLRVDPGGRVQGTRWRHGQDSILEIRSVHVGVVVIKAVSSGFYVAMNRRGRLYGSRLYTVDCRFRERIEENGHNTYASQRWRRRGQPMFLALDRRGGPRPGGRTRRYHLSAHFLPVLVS
ERAP1 inh: human ERAP1 aminopeptidase inhibitors, primary screen, biochemical, single point, plate reader | Endoplasmic reticulum aminopeptidase 1 (Homo sapiens), Q9NZ08 | recombinant ERAP1, Leu-AMC fluorescence, 60 min | inhibition, % at 10.7 µM | actives 0.15% (n = 340,000) | AID 652197, 2013;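 active = mean replicate inhibition of at least 30%, or all replicates individually reaching that 30% level; inactive = mean below 30% and not every replicate reaching it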;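 note: 0% = neutral control wells and 100% = L-leucinethiol positive control wells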
An asterisk follows results filed as active; ? = inconclusive; / = not tested or not shown. The list is not random: actives were taken first. Their share in the collection is about 3.7%.

SMILES	F508del corr	DENV2 CPE rescue	E-sel inducer	FGF22 binding	ERAP1 inh
C[C@H]1CN([C@@H](C)CO)C(=O)c2cc(C#CC3(O)CCCC3)cnc2O[C@@H]1CN(C)C(=O)C1CCC1	1	-12	3	0	0
NC(=S)N=Nc1c(O)n(CCCl)c2ccc(Cl)cc12	1	0	0	44*	3
O=C1OC(N2C(=O)CC[C@H]2C(=O)NCC2CCCO2)c2ccccc21 (some centres not stated)	1	28*	/	0	-1
CN1c2ccc(-c3cccc(F)c3)cc2[C@@H]2[C@@H](CCN2C(=O)Cc2cccnc2)[C@H]1CO	1	-1	-1	0	1
CO[C@H]1CN(C)C(=O)c2ccc(NS(=O)(=O)c3cccc(F)c3)cc2OC[C@H](C)N(C(=O)Cc2cccnc2)C[C@H]1C	0	23*	0	0	-1
CCN1CCN(C(=O)NC(c2ccc(C)c(F)c2)C(Cl)Cl)CC1 (configuration not stated)	3	-7	/	44*	4
CCC(=O)N(C)C[C@H]1Oc2ncc(C#Cc3ccncc3)cc2C(=O)N([C@H](C)CO)C[C@H]1C	-1	-6	0	0	76*
O=[N+]([O-])c1ccc(C(O)CNC(=S)Nc2ccccc2)cc1 (configuration not stated)	2	/	/	1	0
N#C[C@@H]1[C@H](c2ccccc2C2=CCCCC2)[C@@H](CO)N1C(=O)c1ccccn1	-1	27*	0	0	/
COc1ccc(-c2ccc([C@H]3[C@H]4CN(CC5CCOCC5)CCCCN4[C@H]3CO)cc2)cc1	0	0	0	0	0
COc1cccc(N=C(N)N)c1	2	-3	0	43*	-1
O=C(NCCCC1CCCC1)C1CCC(=O)N(Cc2cccc(C(F)(F)F)c2)C1 (configuration not stated)	-1	26*	0	0	-4
CCN1/C(=C\c2ccc3cc(C)ccc3[n+]2CC)Sc2cc(C)c(C)cc21	62*	0	/	0	15
CO[C@H]1CN(C)C(=O)c2ccc(NC(C)=O)cc2OC[C@@H](C)N(S(=O)(=O)c2cn(C)cn2)C[C@@H]1C	-1	26*	0	0	2
Cc1ccc(S(=O)(=O)N2CCOCC2)cc1-c1n[nH]c(=S)n1-c1ccccc1	3	-6	0	0	46*
CO[C@@H]1CN(C)C(=O)c2ccc(NC(=O)NC(C)C)cc2OC[C@@H](C)N(Cc2cncnc2)C[C@H]1C	1	/	0	/	/
S=C(NCCc1ccccn1)Nc1ccc(Cl)cc1	/	16	-1	0	-1
CC(C)n1cc(/C=C2\NC(=O)N(c3cccc(Cl)c3)C2=O)c2ccccc21	/	/	/	/	4
Cc1cc(NC(=S)N(Cc2ccc(Cl)cc2)Cc2ccc(C(=O)O)cc2)ccc1Cl	-3	-4	/	44*	1
C/C=C/C(=O)Nc1cccc(C2=NOC3(C2)C[C@H](C(N)=O)N(C(=O)/C=C/C)C3)c1 (some centres not stated)	-1	-6	0	0	/
O=C(Nc1nc(-c2ccco2)c(-c2ccco2)s1)c1ccc(F)cc1F	0	68*	0	0	2
Cc1cc(=O)oc2cc(OCC(=O)N3CCCC3)ccc12	-4	-4	0	0	1
O=C(c1ccccc1F)N1C[C@@H]2O[C@H](CNS(=O)(=O)c3ccccc3)CC[C@@H]21	2	61*	/	/	3
O=C(Cc1cccnc1)N1CC(=O)N2[C@H](C1)[C@H](c1ccc(C3=CCCC3)cc1)[C@@H]2CO	-4	36*	0	/	0
C[C@H]1CN([C@@H](C)CO)C(=O)c2cc(NC(=O)Cc3cn(C)c4ccccc34)ccc2O[C@H]1CN(C)S(=O)(=O)c1ccccc1	3	-10	/	0	-1
SMILES	F508del corr	DENV2 CPE rescue	E-sel inducer	FGF22 binding	ERAP1 inh
Cc1cccc(S(=O)(=O)N2CCCCN3[C@H](C2)[C@H](c2ccc(-c4ccccc4)cc2)[C@@H]3CO)c1	0	-11	/	-1	1
Nc1ccc2c(c1)C(=O)c1cc([N+](=O)[O-])ccc1-2	-2	-3	0	0	2
C[C@@H]1CCCCO[C@H](CN(C)S(=O)(=O)c2ccc(F)cc2)[C@@H](C)CN([C@H](C)CO)C(=O)c2cc(NS(=O)(=O)c3cn(C)cn3)ccc2O1	0	23*	/	1	-4
C[C@H]1CN([C@@H](C)CO)C(=O)c2cc(N(C)C)ccc2O[C@@H]1CN(C)Cc1ccc(Cl)c(Cl)c1	-1	-1	0	0	-1
O=C(C1CCCC1)N1CCCCN2[C@@H](CO)[C@@H](c3ccc(-c4cccc(F)c4)cc3)[C@@H]2C1	-1	-1	/	0	1
C[C@@H]1CN([C@H](C)CO)C(=O)c2cc(C#CC3(O)CCCC3)cnc2O[C@H]1CN(C)S(C)(=O)=O	0	-1	0	0	0
CN(C(=O)COC(=O)/C=C/c1cn(-c2ccccc2)nc1-c1ccc2c(c1)OCCO2)C1CCS(=O)(=O)C1 (configuration not stated)	2	2	5	43*	4
CN(NS(=O)(=O)c1ccc(Cl)cc1)c1nc(C(F)(F)F)nc2ccccc12	-3	0	/	44*	-2
CCC(=O)N1[C@@H](CO)[C@@H](c2ccccc2)C12CN(Cc1cc(F)ccc1F)C2	1	-11	0	0	-3
O=C(COC(=O)/C=C/c1ccc(F)cc1)Nc1ccc(Cl)cn1	-4	-11	/	0	-3
CCCN1[C@H](C(=O)NC2CCC2)[C@@H](CO)[C@@H]2Cn3c(ccc(-c4cccnc4)c3=O)[C@@H]21	/	9	0	0	2
Cc1cccc(-c2ccc([C@@H]3[C@H](CO)N4CCCCN(S(=O)(=O)c5cccc(C)c5)C[C@@H]34)cc2)c1	-2	23*	-1	-1	-2
C[C@@H](NC(=O)[C@H]1[C@H](CO)[C@H]2Cn3c(ccc(-c4ccccc4F)c3=O)[C@@H]1N2C)c1ccccc1	/	5	1	0	0
COc1cccc(NC(=O)Nc2ccc3c(c2)C(=O)N(C)C[C@@H](OC)[C@@H](C)CN(C)[C@H](C)CO3)c1	0	26*	0	0	0
C[C@@H]1CCCCO[C@@H](CN(C)Cc2ccc(C(F)(F)F)cc2)[C@H](C)CN([C@@H](C)CO)C(=O)c2cc(NC(=O)NC3CCCCC3)ccc2O1	-2	?	0	0	0
CCC(=O)Nc1ccc2c(c1)OC[C@@H](C)N(C(=O)Nc1ccccc1F)C[C@@H](C)[C@H](OC)CN(C)C2=O	-3	22*	0	0	2
CCC(=O)N1[C@H](CO)[C@@H]2c3ccccc3N(C(=O)c3ccccc3F)C[C@@H]21	1	15	0	0	3
CC(=O)N(C)C[C@H]1[C@H](c2ccc(C3=CCCC3)cc2)[C@H](CO)N1CC1CC1	1	1	0	/	/
O=C(/C=C/c1ccccn1)c1cc(Br)ccc1O	2	-3	0	0	/
